Screens deposited in PubChem BioAssay by Johns Hopkins Ion Channel Center.
A selection: hits, their analogues and other compounds. The true share with any hit is near 3.1%.
KCNQ1 act: human KCNQ1 channel potentiation or activation | P51787 | CHO-K1 KCNQ1, thallium flux FluxOR fluorescence; hits give high values | B-score at 10 µM | 310,000 tested, 0.35% active | AID 2648;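 active means fluorescence ratio B-score, a plate-corrected score, at least three library SD, with initial intensity B-score within 5 SD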
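Assay system: CHO-K1 cells stably expressing KCNQ1; Medium: assay buffer with matched DMSO; Also added: K+/Tl+ depolarizing stimulus; Dosing: single dose; Timing: dye 90 min, compound 20 min, room temperature; Measured by: kinetic FluxOR thallium fluorescence, 10-s 1-Hz baseline, 110-s post-stimulus read; Read-out: peak-minus-minimum fluorescence over initial fluorescence, negative-control normalized, B-scored.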
KCNK9 inh: inhibitors of human KCNK9 two-pore domain potassium channel | B-score at 10 µM | HEK293 KCNK9, FluxOR thallium flux fluorescence; hits give low values | AID 488922 | 310,000 tested, 1.2% active;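 active means ratio B-score over 3 SD below the library mean, with starting fluorescence within 5 SD of its mean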;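 further: negative B-score means less thallium flux so channel inhibition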
KCNQ1 block: blocks the human KCNQ1 potassium channel. CHO-K1 KCNQ1, FluxOR thallium flux fluorescence; hits give high values. B-score at 10 µM. 310,000 tested, 1.3% active. AID 2642;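 active means compounds whose thallium flux B-score, printed positive for inhibition, exceeds three library SD while starting fluorescence stays within three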;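 further: channel opened by potassium depolarization with thallium stimulus after 20 min compound exposure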
KCNK3 inh: human KCNK3 channel inhibition, primary screen. O14649. 340,000 tested, 0.84% active. AID 602410. CHO-KCNK3 thallium flux, FluxOR fluorescence; hits give low values. B-score at 10 µM;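 active means B-score under library mean minus 4 SD, starting fluorescence ratio at most library mean plus 5 SD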;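 further: more negative B-score means stronger inhibition of thallium flux through KCNK3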
hERG rescue: hERG (human) protection from proarrhythmic block; Q12809; CHO-hERG, FluxOR thallium flux, dofetilide IC70 present; activation (rescue from dofetilide block), less the hit threshold, % at 10 µM; 310,000 tested, 0.51% active; AID 1511;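 active means activation above the mean of controls blocked by dofetilide plus 5 SD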;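 further: thallium influx through hERG after potassium depolarization seen as dye fluorescence rise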
KCNK9 block conf: human KCNK9 inhibitor confirmation | AID 492992 | HEK293 KCNK9 cells, FluxOR thallium flux fluorescence | shares compounds with KCNK9 inh | 4,900 tested, 43% active | inhibition, % at 10 µM;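 active means thallium signal inhibited by more than 5 SD of the compound-free buffer control wells, on both duplicate plates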;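 further: 0% = assay buffer control wells without compound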
Kir2-1 spec: selectivity of KCNK9 modulators against mouse Kir2.1; Kir2.1 cells, FluxOR thallium flux fluorescence; 4,900 tested, 4% active; AID 492993; shares compounds with KCNK9 inh; inhibition, % at 10 µM;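 active means thallium signal drop more than 5 SD beyond the mean of the no-compound control wells, seen in both duplicate plates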;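 further: signal is fluorescence rise after thallium addition divided by baseline fluorescence; plate controls were assay buffer only for no effect and full block by chlorpromazine control for full effect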
HEK293 Tl ctr: non-induced cell nonspecific activity of KCNK9 modulators; shares compounds with KCNK9 inh; non-induced KCNK9-HEK293, FluxOR thallium flux; inhibition, % at 10 µM; 4,900 tested, 40% active; AID 492997;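 active means thallium signal drop beyond 5 SD of the untreated control mean, on both duplicate plates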;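 further: plate controls were buffer only IC0 wells for no effect and SID17386958 at its maximal inhibitory level for full effect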
* marks the source's active call; other numbers are inactive results.

Results for CCCNC(=S)N1CCN(C(c2ccccc2)c2ccccc2)CC1 ?
KCNQ1 act: inactive; KCNK9 inh: inactive; KCNQ1 block: inactive; KCNK3 inh: inactive; hERG rescue: -8

How did COc1ccc(S(=O)(=O)N2CC3CCCN3c3ccc(C(F)(F)F)cc32)cc1 (stereo not given) do in these assays?
KCNQ1 act: inactive; KCNK9 inh: -18*; KCNQ1 block: inactive; KCNK3 inh: inactive; hERG rescue: -3; KCNK9 block conf: 72%*; Kir2-1 spec: inactive; HEK293 Tl ctr: 44%*

What do the screens show for `Cc1ccc(C)c(C(=O)NCc2ccncc2)c1`?
KCNQ1 act: inactive; KCNK9 inh: inactive; KCNQ1 block: inactive; KCNK3 inh: inactive; hERG rescue: -8

Results for CCc1ccc(C(=O)NCc2ccc(Cl)cc2)cc1 ?
KCNQ1 act: inactive; KCNK9 inh: inactive; KCNQ1 block: inactive; KCNK3 inh: inactive; hERG rescue: -4

Results for CCSC1=C(C#N)C(c2ccccc2Cl)C(C(=O)c2cccs2)C(O)(C(F)(F)F)N1 (stereo not given) ?
KCNQ1 act: inactive; KCNK9 inh: inactive; KCNQ1 block: inactive; KCNK3 inh: inactive; hERG rescue: -19

What do the screens show for `O=C(c1cccc(S(=O)(=O)N2CCc3ccccc32)c1)N1CCN(c2ccccn2)CC1`?
KCNQ1 act: inactive; KCNK9 inh: -10*; KCNQ1 block: inactive; KCNK3 inh: inactive; hERG rescue: -24; KCNK9 block conf: 36%*; Kir2-1 spec: inactive; HEK293 Tl ctr: inactive

How did COc1ccc(-c2sc3ccc(N4CCOCC4)cc3c2C#CCCO)cc1 do in these assays?
KCNK3 inh: inactive

What do the screens show for `COc1nc(SC)nc(Cl)c1Cc1ccc(OC(C)C)cc1`?
KCNQ1 act: inactive; KCNK9 inh: inactive; KCNQ1 block: inactive; KCNK3 inh: inactive; hERG rescue: -7; KCNK9 block conf: inactive; Kir2-1 spec: inactive; HEK293 Tl ctr: 26%*

How did CCC(C)(C)n1nnnc1C(c1ccc2ncccc2c1)N1CCN(c2nc3ccccc3s2)CC1 (stereo not given) do in these assays?
KCNQ1 act: inactive; KCNK9 inh: -15*; KCNQ1 block: inactive; KCNK3 inh: inactive; hERG rescue: -7; KCNK9 block conf: 47%*; Kir2-1 spec: inactive; HEK293 Tl ctr: 45%*

Results for CC(Sc1nnc(CN2CCCC2)n1Cc1ccccc1)C(=O)Nc1ccc(F)cc1Cl (stereo not given) ?
KCNK3 inh: inactive

How did COC(=O)CN1C(c2cccc(Cl)c2)=Nc2ccc(Cl)cc2C1c1ccccc1 (stereo not given) do in these assays?
KCNQ1 act: inactive; KCNK9 inh: -16*; KCNQ1 block: inactive; KCNK3 inh: inactive; hERG rescue: -6; KCNK9 block conf: 58%*; Kir2-1 spec: inactive; HEK293 Tl ctr: 47%*

What do the screens show for `CCCCC(=O)Nc1ccc(C(N)=O)cc1`?
KCNQ1 act: inactive; KCNK9 inh: inactive; KCNQ1 block: inactive; KCNK3 inh: inactive; hERG rescue: -6

Results for COc1ccc(C(=O)c2coc3ccc(O)c(CN4CCCCC4)c23)cc1 ?
KCNQ1 act: inactive; KCNK9 inh: inactive; KCNQ1 block: inactive; KCNK3 inh: inactive; hERG rescue: -11; KCNK9 block conf: inactive; Kir2-1 spec: inactive; HEK293 Tl ctr: inactive

How did COc1ccc(S(=O)(=O)Nc2cccc3c2O[C@H](CN(C)C(=O)Nc2c(C)noc2C)[C@@H](C)CN([C@H](C)CO)C3=O)cc1 do in these assays?
KCNK3 inh: inactive
